Results as given in ChEMBL document CHEMBL1122008, “Lipophilic 5'-(alkyl phosphate) esters of 1-beta-D-arabinofuranosylcytosine and its N4-acyl and 2,2'-anhydro-3'-O-acyl derivatives as potential prodrugs” (1982).

Tests used:
Format in all cases: functional
Mus musculus [1] = experiment: Antitumor activity against L1210 leukemia in mice (Average weight per mouse on day 1.) at the dose of 200 mg/kg
Procedure, shortened: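 Male B6D2F1J mice (5–9 per group) received 10^5 L1210 cells i.p. on day 0 and drug from day 1, given qd×5 or q4d(2,6). Vehicles were sterile water, 0.05 M potassium phosphate pH 7.4, or 0.4% Tween 80/0.5% CMC/0.9% benzyl alcohol/0.9% saline. Read-out is average body weight per mouse (g) on day 1.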

Mus musculus [2] = experiment: Antitumor activity against L1210/ara-C leukemia in mice (Average weight per mouse on day 1.) at the dose of 1000 mg/kg
Procedure, shortened: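 Male B6D2F1J mice, groups of 5–9, inoculated ip with 10^5 L1210/ara-C cells on day 0. Dosing began day 1 on a qd×5 or q4d(2,6) schedule. Ara-C was given in sterile water, the n-butyl phosphate ester in 0.05 M pH 7.4 potassium phosphate buffer, and others as suspensions in 0.4% Tween 80/0.5% CMC/0.9% benzyl alcohol/0.9% saline. Mice were weighed on days 1 and 7; 7-day change given in g and %.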

Mus musculus [3] = experiment: Antitumor activity against L1210/ara-C leukemia in mice (Percent increase in life span.) at the dose of 1000 mg/kg
Procedure, shortened: (§1)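 Same protocol as the L1210 assay, but with 10^5 kinase-deficient L1210/ara-C cells inoculated ip into male B6D2F1J mice (groups of 5–9) on day 0. Treatment begins day 1, qd×5 or q4d(2,6). %ILS = (T/C − 1)×100 using median survival times of treated and control groups. Body weight recorded days 1 and 7.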

Mus musculus [4] = experiment: Antitumor activity against L1210/ara-C leukemia in mice (Percent increase in life span.) at the dose of 100 mg/kg; procedure, shortened: as §1
Mus musculus [5] = experiment: Antitumor activity against L1210/ara-C leukemia in mice (Percent increase in life span.) at the dose of 500 mg/kg; procedure, shortened: as §1
Mus musculus [6] = experiment: Antitumor activity against L1210/ara-C leukemia in mice (Percent increase in life span.) at the dose of 50 mg/kg; procedure, shortened: as §1
Mus musculus [7] = experiment: Antitumor activity against L1210 leukemia in mice (Average 7-day weight change (%)) at the dose of 1000 mg/kg
Procedure, shortened: (§2)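 Male B6D2F1J mice, groups of five to nine, inoculated ip with 10^5 L1210 cells on day 0. Drug treatment started day 1 on qd×5 or q4d(2,6) schedule. Vehicles: ara-C in sterile water; the n-butyl phosphate ester in 0.05 M pH 7.4 potassium phosphate buffer; others as suspensions in 0.4% Tween 80/0.5% low-density CMC/0.9% benzyl alcohol/0.9% saline. Mice weighed days 1 and 7; 7-day weight change given as g/mouse and %.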

Mus musculus [8] = experiment: Antitumor activity against L1210/ara-C leukemia in mice (Average 7-day weight change) at the dose of 200 mg/kg
Procedure, shortened: (§3)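 Male B6D2F1J mice (5–9 per group) were given 10^5 L1210/ara-C cells i.p. on day 0, with treatment from day 1 on qd×5 or q4d(2,6). Vehicles were sterile water, pH 7.4 0.05 M phosphate buffer, or a Tween 80/CMC/benzyl alcohol saline suspension. Weights were taken on days 1 and 7; change is expressed in g/mouse and as a percentage.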

Mus musculus [9] = experiment: Antitumor activity against L1210/ara-C leukemia in mice (Average 7-day weight change) at the dose of 250 mg/kg; procedure, shortened: as §3
Mus musculus [10] = experiment: Antitumor activity against L1210 leukemia in mice (Average 7-day weight change) at the dose of 500 mg/kg; procedure, shortened: as §2
Mus musculus [11] = experiment: Antitumor activity against L1210 leukemia in mice (Average 7-day weight change) at the dose of 50 mg/kg; procedure, shortened: as §2
Mus musculus [12] = experiment: Antitumor activity against L1210/ara-C leukemia in mice (Average 7-day weight change (%)) at the dose of 200 mg/kg; procedure, shortened: as §3
Mus musculus [13] = experiment: Antitumor activity against L1210/ara-C leukemia in mice (Average 7-day weight change) at the dose of 1000 mg/kg; procedure, shortened: as §3

Nc1ccn([C@@H]2O[C@H](CO)[C@@H](O)[C@@H]2O)c(=O)n1 [CYTARABINE]
Average weight (Mus musculus [1]): 22.6 g mouse-1
Average weight (Mus musculus [2]): 22 g mouse-1
ILS at 1000 mg/kg (Mus musculus [3]): 0%
ILS at 100 mg/kg (Mus musculus [4]): -13%
ILS at 500 mg/kg (Mus musculus [5]): 12%
ILS at 50 mg/kg (Mus musculus [6]): 0%
Weight change (Mus musculus [7]): 3%
Weight change (Mus musculus [8]): -3.1 g mouse-1
Weight change (Mus musculus [9]): 4 g mouse-1
Weight change (Mus musculus [10]): 0.4 g mouse-1
Weight change (Mus musculus [11]): 0.2 g mouse-1
Weight change (Mus musculus [12]): -14%
Weight change (Mus musculus [13]): 2.4 g mouse-1
